This is a sample that favours compounds with a hit; in the whole collection about 2.6% have one here.
Rce1 inhib: yeast Rce1p protease inhibitors, primary screen, biochemical, fluorescence, cell-free homogeneous | calls only | CAAX prenyl protease 2 (Saccharomyces cerevisiae (strain ATCC 204508 / S288c)), Q03530 | actives 0.27% (n = 290,000) | yeast membranes, quenched prenylated peptide cleavage fluorescence;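 active = fall in fluorescence gain of 50% or more versus controls, with final raw signal at or below 3038400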;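 note: plate controls were neutral control wells for no effect and wells lacking membranes for full effect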
TAAR1 agonist: human TAAR1 agonists, primary screen, Fluo-8 calcium fluorescence, CHO RD-HGA16 cells. actives 0.99% (n = 360,000). activation, % at 3 µM. vehicle wells 0%, saturating PEA agonist 100%. Trace amine-associated receptor 1 (Homo sapiens), Q96RJ0;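 active = activation above the mean activation of all test compounds in the run plus 3 SD, cut at about 38% in these data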
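System: CHO RD-HGA16 cells carrying human TAAR1 plus Gα16; Incubation: 17-24 h seeding, 75 min 37 °C dye, 30 min RT; Measured by: Fluo-8 fluorescence, 5 s baseline then 140 s kinetic read; Control set: DMSO and PEA EC100; Replication: single well for each compound.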
Platelet DG rel: inhibitors of platelet dense granule secretion, primary screen, cell-based, MLPCN, human platelets. actives 0.22% (n = 300,000). inhibition, %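 (compounds screened at 7.5 µM in platelet-rich plasma)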. human platelet-rich plasma, SFLLRN dense granule ATP release, luminescence;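 active = mean replicate score, as percent of positive control, at or above 50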
VLA-4 inh: inhibition in human VLA-4 binding assay, primary screen, VLA-4 allosteric modulator project, MLPCN library, flow cytometry, VLA-4 expressing cells; actives 0.2% (n = 330,000); ligand binding flow cytometry; inhibition, % (about 7 µM as worked out from the volumes in the protocol); Integrin alpha-4 (Homo sapiens), P13612; in the data active = inhibition above about 50%
TAAR1 antag: human TAAR1 antagonists, primary screen, Fluo-8 calcium fluorescence, CHO RD-HGA16 cells | actives 1.5% (n = 360,000) | inhibition, % at 3 µM | antagonist;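 active = inhibition above a per-plate cutoff, the mean inhibition of test compounds on that plate plus 3 SD, cut at about 49% in these data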;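 note: 0% = DMSO plus EC80 beta-PEA response and 100% = DMSO alone without agonist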
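System: CHO RD-HGA16 cells bearing hTAAR1. Reagent: EC80 β-phenethylamine stimulus. Schedule: seeding 17-24 h prior, 75-min 37 °C, 30-min RT dye loading. Signal: Fluo-8 intracellular calcium dye fluorescence, real-time kinetic reads. Read-out: % inhibition from peak post-agonist over basal fluorescence ratio. Benchmarks: vehicle wells and EC80 agonist wells. Replicates: n of 1.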
TAAR1 ag conf: human TAAR1 agonists, retest of hits, confirmation, Fluo-8 calcium fluorescence, CHO RD-HGA16 cells; scaled: DMSO 0%, maximal phenethylamine 100%; actives 82% (n = 2,400); activation, % at 3 µM; shares compounds with TAAR1 agonist;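 active = activation above a cutoff set at the run's mean compound activation plus 3 SD, cut at about 39% in these data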
Ga16 ag counter: nonselective calcium mobilization agonists, CHO-Ga16 cells, counter-screen for hTAAR1 agonist project, cell-based, fluorescence, CHO-Ga16 parental line | shares compounds with TAAR1 agonist | Fluo-8 calcium fluorescence; normalized to maximal ATP response, DMSO zero | activation, % at 3 µM | actives 50% (n = 2,400);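 active = activation above the run cutoff, the mean activation over all tested wells plus 3 SD, cut at about 12% in these data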;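 note: 0% = DMSO wells and 100% = maximal ATP response on the peak over basal ratio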
TAAR1 desens: TAAR1 desensitization by agonist hits, confirmation, counter-screen for TAAR1 agonist project, cell-based, fluorescence, tachyphylaxis | CHO RD-HGA16 hTAAR1, Fluo-8 calcium, beta-PEA response inhibition | AID 651951, 2012 | shares compounds with TAAR1 agonist | inhibition, % at 3 µM | actives 46% (n = 2,400);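 active = inhibition above the run cutoff, the mean inhibition of all test compounds plus 3 SD, cut at about 49% in these data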;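 note: beta-PEA stimulus applied at its EC80; loss of beta-PEA calcium signal after compound pretreatment read as receptor desensitization; 0% = DMSO with beta-PEA at EC80 and 100% = DMSO alone without agonist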
Ga16 nonsel ant: inhibition of ATP-evoked calcium response in CHO-Ga16 cells, counter-screen for TAAR1 agonist project, cell-based, fluorescence; shares compounds with TAAR1 agonist; CHO-Ga16 ATP-induced calcium, Fluo-8 fluorescence; inhibition, % at 3 µM; actives 39% (n = 2,400); AID 651952, 2012;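 active = inhibition above the plate's mean compound inhibition plus 3 SD, computed per plate, cut at about 22% in these data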;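 note: 0% = EC80 ATP with DMSO and 100% = DMSO wells without ATP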
* hit, by the source's call; i = inactive; / = no result given; + = active, no number.

SMILES	Rce1 inhib	TAAR1 agonist	Platelet DG rel	VLA-4 inh	TAAR1 antag	TAAR1 ag conf	Ga16 ag counter	TAAR1 desens	Ga16 nonsel ant
N/C(=N\N=C/c1ccc(F)cc1)N/N=C\c1ccc(F)cc1	i	70.1*	-4.9	-3.7	62.6*	80.6*	4.1	76.8*	2.0
CCn1cc(CNCc2cn(C)nc2-c2ccc(C3CCCCC3)cc2)cn1	i	6.5	1.4	/	-6.7	/	/	/	/
O=C(O/N=C\c1ccc(N2CCCCC2)c([N+](=O)[O-])c1)c1c(F)cccc1F	i	7.2	-2.2	1.6	-1.1	/	/	/	/
Cc1nn(Cc2ccc(Cl)cc2Cl)c(C)c1NC(=O)c1sc2ccccc2c1Cl	i	4.1	-3.5	-5.8	-7.1	/	/	/	/
Cc1ccc(S(=O)(=O)N2CCOCC2)cc1C(=O)OCC(=O)c1c(N)n(C)c(=O)n(C)c1=O	/	6.2	/	-24.3	-8.8	/	/	/	/
Cc1cc(C)c2c(=O)[nH]c(SCC(=O)NCCc3ccccc3)nc2n1	i	69.7*	-4.3	1.4	35.1	70.5*	8.0	37.0	6.2
O=C(Cc1n[nH]c(=O)[nH]c1=O)N/N=C/c1cccc(O)c1	i	60.0*	-3.0	18.6	-11.3	59.7*	4.2	20.7	8.8
CC1CCN(c2ccc3c(c2)S(=O)(=O)c2cccc(C(=O)NCc4ccc(F)cc4)c2C3=O)CC1	/	21.9	/	-29.3	38.2	/	/	/	/
COc1cc(-c2n[nH]c(=S)n2/N=C/c2cccn2C)cc(OC)c1OC	i	138.4*	4.9	0.1	71.2*	139.0*	112.8*	97.0*	78.7*
Cc1nc(SCC(N)=O)c([N+](=O)[O-])[nH]1	i	1.0	7.6	-2.5	-17.1	/	/	/	/
c1ccc(SCCN2CCc3ccccc3C2)cc1	/	70.3*	-0.4	-5.2	-6.2	80.0*	-1.0	37.2	1.2
NNc1nc(Nc2ccccc2)nc(N2CCCCC2)n1	i	44.8*	9.0	9.6	16.3	66.3*	2.3	40.7	4.5
CCc1ccc(/C=C2\SC(=S)N(CCCC(=O)NC3=NCCS3)C2=O)cc1	/	0.5	/	/	4.1	/	/	/	/
Cc1ccc(/C(O)=C2\C(=O)C(=O)N(C)C2c2ccc([N+](=O)[O-])cc2)cc1 (stereo not drawn)	i	0.6	10.6	13.6	-11.8	/	/	/	/
Cc1ccc(/C=N/NC(=O)c2nnn(-c3nonc3N)c2-c2ccc3c(c2)OCO3)s1	i	81.7*	-2.2	4.0	41.6	97.2*	60.9*	39.7	20.2
CCOc1ccc(/C(O)=C2\C(=O)C(=O)N(c3ccccn3)C2c2ccccc2F)c(C)c1 (stereo not drawn)	/	3.2	/	/	-30.6	/	/	/	/
CCN(CC(=O)Nc1c(F)cccc1F)C(=O)CCCN1C(=O)c2cccc3cccc(c23)C1=O	/	4.5	/	/	-26.6	/	/	/	/
C=CCn1c(SCC(=O)N(CC)c2c(N)n(Cc3ccccc3)c(=O)[nH]c2=O)nnc1-c1ccccc1OC	/	877.2*	/	/	-1.3	5.5	1.9	-5.0	0.7
COC(=O)c1cccc(-n2sc3ccccc3c2=O)c1	/	63.2*	/	0.3	33.2	49.5*	22.1*	28.1	14.5
CC1(C)CC[C@]2(C(=O)O)CC[C@]3(C)C(=CC[C@@H]4[C@@]5(C)CC[C@H](O[C@@H]6O[C@H](C(=O)O)[C@@H](O)[C@H](O[C@@H]7OC[C@H](O)[C@H](O)[C@H]7O)[C@H]6O)C(C)(C)[C@@H]5CC[C@]43C)[C@@H]2C1	/	109.2*	/	16.7	109.3*	83.9*	66.0*	104.5*	94.8*
COc1ccc(Nc2nc(N3CCCC3)c3ccccc3n2)cc1	i	67.1*	-3.0	12.3	48.2	89.4*	9.4	86.3*	18.7
COc1cc(OC)c2c(-c3ccccc3)cc(=O)oc2c1C(CCN1CCCC(C)C1)c1ccc2c(c1)OCO2 (stereo not drawn)	i	31.8	2.3	39.9	13.4	/	/	/	/
CCOC(=O)c1cncc(C#CCOC(=O)Nc2ccc(OC(F)(F)F)cc2)c1	i	50.6*	7.3	-5.6	72.8*	49.2*	32.0*	81.2*	61.9*
Cc1ccc(N2C(=O)c3ccc(C(=O)N4CCN(Cc5ccccc5)CC4)cc3C2=O)cc1	i	86.7*	-1.7	-6.9	80.7*	93.9*	49.2*	96.5*	73.9*
CCCCc1ccc(NC(=O)C2CCN(S(C)(=O)=O)CC2)cc1	i	57.4*	-0.9	40.8	26.5	-1.3	1.0	0.8	11.1
SMILES	Rce1 inhib	TAAR1 agonist	Platelet DG rel	VLA-4 inh	TAAR1 antag	TAAR1 ag conf	Ga16 ag counter	TAAR1 desens	Ga16 nonsel ant
O=C(N[C@@H](Cc1cccnc1)C(=O)N1CCC[C@H]1C(=O)NCCc1ccccc1Cl)C1CC1	/	46.2*	/	/	26.0	70.0*	0.3	58.4*	5.9
COC(CNS(=O)(=O)c1ccc(S(=O)(=O)NC2CC2)cc1)OC	i	9.7	-0.5	15.0	-4.5	/	/	/	/
CC1CCCN(CCC(=O)c2ccc(Br)cc2)C1 (stereo not drawn)	/	75.0*	/	21.3	22.1	92.8*	3.3	57.4*	7.1
CCOC(=O)N[C@H](C(=O)N1CCC[C@H]1C(=O)NCCc1ccccc1Cl)C1CCCCC1	/	61.0*	/	/	75.4*	85.8*	-0.5	95.5*	-2.0
CN(C)CCCN(C(=O)c1ccc(S(=O)(=O)N2CCc3ccccc3C2)cc1)c1nc2ccc(F)cc2s1	i	75.0*	20.7	-12.9	50.0*	69.2*	46.3*	39.9	42.4*
O=C(CSC(=S)N1CCCC1)NCCc1ccccc1	i	97.4*	-1.4	17.4	87.5*	87.9*	3.1	98.1*	6.2
COc1ccc([C@@H]2CC=C(C(=O)O)[C@H](c3ccc(C)cc3)N2S(=O)(=O)c2ccc(C)cc2)cc1OC	/	6.5	/	-20.8	-5.2	/	/	/	/
COc1ccc(-c2cc(C(F)(F)F)nc(SCC(N)=O)n2)cc1	i	1.1	1.3	15.6	0.8	/	/	/	/
CN1CCN(C(c2ccc(Br)cc2)c2cc(Cl)c3cccnc3c2O)CC1 (stereo not drawn)	i	68.7*	5.7	12.1	-13.2	121.5*	87.8*	76.2*	42.7*
O=C(NC1CCCC1)c1cccc2c1C(=O)c1ccc(N3CCCCC3)cc1S2(=O)=O	/	9.8	/	-1.4	20.9	/	/	/	/
CCN(CC)C(=O)c1ccc2sc([C@H]3C[C@H](O)[C@@H](CO)O3)nc2c1	/	2.1	/	/	-18.6	/	/	/	/
Cc1ccc(C2=N/C(=C\c3coc4ccccc4c3=O)C(=O)O2)cc1	/	4.6	/	/	-23.0	/	/	/	/

From PubChem BioAssay
